For 54 sequences, folding enthalpy and Tm results are on record in the array DNA melting data of Ke et al. (doi:10.1101/2024.01.08.574731).

The nature of data set [1]: folding enthalpy; higher = less favourable; fluorescence melt of hairpins on a sequencing array, two-state fit. The settings on record: sodium 0.088 M. The procedure, abridged:
(§1)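 Library hairpins on a sequenced MiSeq flow cell carried annealed Cy3 and quencher oligos, and their Cy3 fluorescence was imaged in 50 mM Na-HEPES pH 8.0 with 25 mM NaCl, in 2.5 °C steps up to 60 °C. Signals were normalised to Cy3 before quenching and to control constructs. Melting temperature and folding enthalpy were obtained from bootstrapped two-state fits, combined by inverse-variance weighting across four replicates, and the fitted temperatures were then raised by 9.35 °C to match UV melts.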

A short description of data set [2]: melting temperature; fluorescence melt of hairpins on a sequencing array, two-state fit, raised by 9.35 °C to match UV melts. Particulars: sodium 0.088 M. The essentials: as §1

In the case of GGATGCCGAAAGGCTTCC (((.(((....))).))), the folding enthalpy in data set [1] is -119 kJ/mol. For the same sequence, the Tm in data set [2] was 60.3 °C.

For the sequence GGATGCGAAAGCAATTCC ((((((....)))..))), in data set [1], the folding enthalpy is -67.3 kJ/mol. Further, the Tm in data set [2] was determined as 36.7 °C.

On to GGATGCGAAAGCAGCTCC ((((((....)))..))), for which the folding enthalpy in data set [1] is -47.3 kJ/mol. Further, in data set [2], the Tm worked out at 47.5 °C.

GGATGCGAAAGCAGGTCC ((((((....)))..))): in data set [1], the folding enthalpy is -49.2 kJ/mol. For the same sequence, in data set [2], the Tm came to 37.7 °C.

Regarding GGATGCGAAAGCATGTCC ((((((....)))..))), the folding enthalpy in data set [1] was -49 kJ/mol. The Tm in data set [2] turned out to be 35.9 °C.

Consider GGATGCGAAAGCATTTCC ((((((....)))..))), for which the folding enthalpy in data set [1] was -46.3 kJ/mol. For the same sequence, the Tm in data set [2] was 38.8 °C.

Regarding GGATGCGGAAACGTATCC ((((.((....)).)))), the folding enthalpy in data set [1] is -195 kJ/mol. Further, in data set [2], the Tm was 52.6 °C.

For the sequence GGATGGACGAAAGTCTCC (((..(((....)))))), the folding enthalpy in data set [1] was -56.9 kJ/mol. Moreover, the Tm in data set [2] turned out to be 32.5 °C.

For the sequence GGATGGCGAAAGCCCTCC (((.(((....))).))), in data set [1], the folding enthalpy was -131 kJ/mol. Besides, the Tm in data set [2] was determined as 49.2 °C.

Regarding GGATGGCGAAAGCCTTCC (((.(((....))).))), in data set [1], the folding enthalpy is -102 kJ/mol. Further, in data set [2], the Tm amounted to 56.6 °C.

Take GGATGGGGAAACCCGTCC (((.(((....))).))): the folding enthalpy in data set [1] is -203 kJ/mol. In addition, in data set [2], the Tm is 54.2 °C.

For GGATGTCGAAAGACTCC (((.(((....)))))), the folding enthalpy in data set [1] is -106 kJ/mol. Besides, the Tm in data set [2] amounted to 51.8 °C.

As to GGATGTCGAAAGACTTCC (((.(((....))).))), the folding enthalpy in data set [1] is -166 kJ/mol. For the same sequence, the Tm in data set [2] was 51.5 °C.

For the sequence GGATGTGGAAACATGTCC (((..((....))..))), in data set [1], the folding enthalpy was -87.4 kJ/mol. The Tm in data set [2] came to 40 °C.

Take GGATTAGAAATAATCC ((((((....)))))): in data set [1], the folding enthalpy is -123 kJ/mol. Further, the Tm in data set [2] came out at 42.8 °C.

In the case of GGATTCCGAAAGGACTCC (((.(((....))).))), in data set [1], the folding enthalpy is -162 kJ/mol. In data set [2], the Tm worked out at 47 °C.

Regarding GGATTCGAAAGAAGCTCC ((((((....)))..))), the folding enthalpy in data set [1] was -59.3 kJ/mol. For the same sequence, in data set [2], the Tm came out at 32.8 °C.

As to GGATTCGGAAACGGATCC ((((.((....)).)))), the folding enthalpy in data set [1] is -164 kJ/mol. The Tm in data set [2] came to 53 °C.

In the case of GGATTGCCGAAAGGCTCC (((..(((....)))))), the folding enthalpy in data set [1] is -35.1 kJ/mol. In addition, the Tm in data set [2] worked out at 37.6 °C.

Consider GGATTGCGAAAGCATCC (((.(((....)))))), for which the folding enthalpy in data set [1] is -86.8 kJ/mol. Moreover, the Tm in data set [2] was 50.8 °C.

Regarding GGATTGGCGAAAGCCTCC (((..(((....)))))), the folding enthalpy in data set [1] is -43.8 kJ/mol. Further, the Tm in data set [2] is 35.3 °C.

On to GGATTGGGAAACCAATCC (((((((....))))))), for which, in data set [1], the folding enthalpy was -204 kJ/mol. Further, in data set [2], the Tm was 60.2 °C.

Regarding GGATTTCCGAAAGGATCC (((..(((....)))))), the folding enthalpy in data set [1] is -73.6 kJ/mol. Besides, the Tm in data set [2] is 34.2 °C.

Take GGATTTCGAAAGAACTCC (((.(((....))).))): in data set [1], the folding enthalpy was -123 kJ/mol. For the same sequence, the Tm in data set [2] turned out to be 38 °C.

Regarding GGCAAACGAAAGTTGGCC (((.(((....))).))), the folding enthalpy in data set [1] was -184 kJ/mol. Also, in data set [2], the Tm came out at 60.2 °C.

For GGCAAAGGAAACCTTGCC (((((.(....).))))), the folding enthalpy in data set [1] was -132 kJ/mol. In data set [2], the Tm is 49.3 °C.

With GGCAAAGGAAACTTTGTC (.(((((....))))).), the folding enthalpy in data set [1] is -122 kJ/mol. Moreover, the Tm in data set [2] came to 46.5 °C.

On to GGCAACGAAAGTTCTGCC ((((((....)))..))), for which the folding enthalpy in data set [1] is -114 kJ/mol. The Tm in data set [2] came to 40.4 °C.

Turning to GGCAACGAAAGTTGTGCC ((((((....)))..))), the folding enthalpy in data set [1] is -56.6 kJ/mol. The Tm in data set [2] stood at 51.2 °C.

Consider GGCAACGAAAGTTTAGCC ((((((....)))..))), for which, in data set [1], the folding enthalpy is -122 kJ/mol. Also, in data set [2], the Tm came out at 43.5 °C.

For GGCAACGCGAAAGCGGCC (((..(((....)))))), the folding enthalpy in data set [1] was -82.9 kJ/mol. For the same sequence, the Tm in data set [2] came out at 59.7 °C.

Regarding GGCAAGCCGAAAGGCGCC (((..(((....)))))), the folding enthalpy in data set [1] is -60.3 kJ/mol. Besides, the Tm in data set [2] was 59.8 °C.

Regarding GGCAAGGGAAACCTTGTC (.(((((....))))).), the folding enthalpy in data set [1] was -133 kJ/mol. The Tm in data set [2] was 50.6 °C.

Regarding GGCAATCGAAAGATGCC (((.(((....)))))), in data set [1], the folding enthalpy is -169 kJ/mol. Also, the Tm in data set [2] was 56.5 °C.

On to GGCACACGAAAGTGAGCC (((.(((....))).))), for which the folding enthalpy in data set [1] is -159 kJ/mol. In data set [2], the Tm is 63.5 °C.

Take GGCACAGGAAACTATGCC ((((.((....)).)))): the folding enthalpy in data set [1] is -122 kJ/mol. In data set [2], the Tm was 41.7 °C.

Turning to GGCACAGGAAACTGTGTC (.(((((....))))).), the folding enthalpy in data set [1] is -135 kJ/mol. In data set [2], the Tm was found to be 54 °C.

Turning to GGCACCGAAAGGTAGGCC ((((((....)))..))), in data set [1], the folding enthalpy was -124 kJ/mol. Besides, the Tm in data set [2] is 52.7 °C.

In the case of GGCACCGAAAGGTCGCC ((((((....))).))), the folding enthalpy in data set [1] is -149 kJ/mol. In data set [2], the Tm was 59.4 °C.

As to GGCACCGGAAACAGCGCC (((.(.(....).).))), the folding enthalpy in data set [1] is -92.3 kJ/mol. Besides, in data set [2], the Tm was 34.5 °C.

With GGCACCGGAAACGGCACC ((..(((....)))..)), the folding enthalpy in data set [1] is -66 kJ/mol. Also, the Tm in data set [2] was 30.9 °C.

On to GGCACCGGAAACGGCGCC (((.(((....))).))), for which the folding enthalpy in data set [1] was -220 kJ/mol. In data set [2], the Tm came to 61.2 °C.

As to GGCACTCGAAAGAGCGCC (((.(((....))).))), the folding enthalpy in data set [1] was -222 kJ/mol. Also, the Tm in data set [2] came to 59.3 °C.

For the sequence GGCAGAGGAAACTCTGTC (.(((((....))))).), the folding enthalpy in data set [1] was -129 kJ/mol. The Tm in data set [2] came out at 49.7 °C.

As to GGCAGATCGAAAGATGCC (((..(((....)))))), the folding enthalpy in data set [1] is -112 kJ/mol. Further, the Tm in data set [2] was found to be 49.4 °C.

Regarding GGCAGCCCGAAAGGGGCC (((..(((....)))))), in data set [1], the folding enthalpy was -55.7 kJ/mol. Further, in data set [2], the Tm was 50.7 °C.

On to GGCAGCGAAAGCTATGCC ((((((....)))..))), for which the folding enthalpy in data set [1] was -120 kJ/mol. In addition, the Tm in data set [2] was determined as 55.3 °C.

Regarding GGCAGCGAAAGCTCCGCC ((((((....)))..))), the folding enthalpy in data set [1] is -80.4 kJ/mol. In data set [2], the Tm was 56 °C.

On to GGCAGCGAAAGCTCGGCC ((((((....)))..))), for which the folding enthalpy in data set [1] was -74 kJ/mol. The Tm in data set [2] amounted to 53.5 °C.

Consider GGCAGCGAAAGCTTAGCC ((((((....)))..))), for which, in data set [1], the folding enthalpy is -108 kJ/mol. In addition, the Tm in data set [2] amounted to 51.7 °C.

With GGCAGCGGAAACGCCACC ((..(((....)))..)), the folding enthalpy in data set [1] is -58 kJ/mol. The Tm in data set [2] is 36.6 °C.

As for GGCAGCGGAAACGCCGCC (((.(((....))).))), in data set [1], the folding enthalpy is -131 kJ/mol. In addition, the Tm in data set [2] stood at 61.5 °C.

For GGCAGCTCGAAAGAGGCC (((..(((....)))))), the folding enthalpy in data set [1] was -72.6 kJ/mol. The Tm in data set [2] worked out at 47.3 °C.

Turning to GGCAGGCGAAAGCCCGCC (((.(((....))).))), the folding enthalpy in data set [1] is -95.5 kJ/mol. In addition, in data set [2], the Tm was 66.2 °C.
